Fewer inactive variants are shown than the library holds. Bounds are passed on as bounds.

B1: tRNA (parent)
chain: GUUCCGUUGGCGUAAUGGUAACGCGUCUCCCUCCUAAGGAGAAGACUGCGGGUUCGAGUCCCGUACGGAACG

The series covers variants of B1. The experiment in a line: yeast fitness relative to wild type (ratio to wild type); higher = fitter; tRNA-Arg(CCU), competitive growth, 37 C, YPD. Summed up:
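The tRNA-Arg(CCU) gene variants were made by chemical synthesis with a 3% per-site mutation rate at 69 sites and inserted at the native genomic locus of Saccharomyces cerevisiae. After pooling, the strains were competed in YPD at 37°C for 24 hours in six parallel replicates. Gene amplicons from the start population and each end population were read by 100-nucleotide paired-end sequencing, and Darwinian fitness relative to wild type was taken from genotype frequency changes. Genotypes needed ≥ 100 starting reads, and estimates < 0.5 were set to 0.5.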
In the case of GUUCCGUUGGCGUAAUGGUAACGCGUCUCCCUCCUAAGGAGAAGACUGCGGGUUCGAGCCCCGUACAGAACG, the yeast fitness worked out at 0.835.
In the case of GUUCCGUUGGCGUAAUGGUAACGCGUCUCCCUCCUAAGGAGAAGACUGCGGGUUCGACUCCGGUACGGAUCG, the yeast fitness came to 0.616.
With GUUCCGUUGGCGUAAUGGUAACGCGUCUCCCUCCUAAGGAGAAGACUGCGGGUUCGAAUCUCGUACGGAGCG, the yeast fitness came to 1.02.
For GUUCCGUUGGCGUAAUGGUAACGCGUCUCCCUCCUAAGGAGAAGACUGCGGGUUCGACUCCCGUACGCAACG the value was 0.937.
As for GUUCCGUUGGCGUAAUGGUAACGCGUCUCCCUCCUAAGGAGAAGACUGCGGGUUCGACUCCCGUACGUAACG, the figure is 0.75; as for GUUCCGUUGGCGUAAUGGUAACGCGUCUCCCUCCUAAGGAGAAGACUGCGGGUUCGACUCCCGUACGAAACG, 0.776; as for GUUCCGUUGGCGUAAUGGUAACGCGUCUCCCUCCUAAGGAGAAGACUGCGGGUUCGAAUCCCGUAGGGAACG, 0.943.
For GUUCCGUUGGCGUAAUGGUAACGCGUCUCCCUCCUAAGGAGAAGACUGCGGGUUCGAUUCCCCUACGGAACG the value was 0.586; for GUUCCGUUGGCGUAAUGGUAACGCGUCUCCCUCCUAAGGAGAAGACUGCGGGUUCGAGACCCGUACCGAACG, 0.813.
As for GUUCCGUUGGCGUAAUGGUAACGCGUCUCCCUCCUAAGGAGAAGACUGCGGGUUCGAACCCCGUACGGAACG, the yeast fitness amounted to 0.971.
As for GUUCCGUUGGCGUAAUGGUAACGCGUCUCCCUCCUAAGGAGAAGACUGCGGGUUCGACUCCCGUACGGCACG, the figure is 1.02.
Consider GUUCCGUUGGCGUAAUGGUAACGCGUCUCCCUCCUAAGGAGAAGACUGCGGGUUCGAAUCCCGGACGGAACG, for which the yeast fitness is 1.01.
As for GUUCCGUUGGCGUAAUGGUAACGCGUCUCCCUCCUAAGGAGAAGACUGCGGGUUCGAAUCCCGCACGGAACG, the figure is 0.976.
For GUUCCGUUGGCGUAAUGGUAACGCGUCUCCCUCCUAAGGAGAAGACUGCGGGUUCGUGUGCCGUACACAACG, the yeast fitness is no more than 0.5.
Take GUUCCGUUGGCGUAAUGGUAACGCGUCUCCCUCCUAAGGAGAAGACUGCGGGUUCGAGCCCCGUUCGGAACG: the yeast fitness worked out at 0.96.
As for GUUCCGUUGGCGUAAUGGUAACGCGUCUCCCUCCUAAGGAGAAGACUGCGGGUUCGAGCCCCGUGCGGAACG, the yeast fitness was found to be 0.938.
As for GUUCCGUUGGCGUAAUGGUAACGCGUCUCCCUCCUAAGGAGAAGACUGCGGGUUCGUGUCCCGUACGAAACG, the figure is 0.658; as for GUUCCGUUGGCGUAAUGGUAACGCGUCUCCCUCCUAAGGAGAAGACUGCGGGUUCGUGUCCCGUACGUAACG, 0.769.
GUUCCGUUGGCGUAAUGGUAACGCGUCUCCCUCCUAAGGAGAAGACUGCGGGUUCGACUCCCGUCCGGAACG: the yeast fitness worked out at 0.867.
As for GUUCCGUUGGCGUAAUGGUAACGCGUCUCCCUCCUAAGGAGAAGACUGCGGGUUCGACUCCCGUGCGGAACG, the figure is 0.933.
For GUUCCGUUGGCGUAAUGGUAACGCGUCUCCCUCCUAAGGAGAAGACUGCGGGUUCGACUCCCGUUCGGAACG the value was 0.88; for GUUCCGUUGGCGUAAUGGUAACGCGUCUCCCUCCUAAGGAGAAGACUGCGGGUUCGAGCCCCGUACGCAACG, 0.765; for GUUCCGUUGGCGUAAUGGUAACGCGUCUCCCUCCUAAGGAGAAGACUGCGGGUUCGUGUGCCGUACGCAACG, 0.532.
As for GUUCCGUUGGCGUAAUGGUAACGCGUCUCCCUCCUAAGGAGAAGACUGCGGGUUCGAAUCCCGUACGGAACG, the figure is 0.981; as for GUUCCGUUGGCGUAAUGGUAACGCGUCUCCCUCCUAAGGAGAAGACUGCGGGUUCGACUCCCGUACGGAACG, 0.992; as for GUUCCGUUGGCGUAAUGGUAACGCGUCUCCCUCCUAAGGAGAAGACUGCGGGUUCGAUUCCCGUACGGAACG, 1.04.
For the variant GUUCCGUUGGCGUAAUGGUAACGCGUCUCCCUCCUAAGGAGAAGACUGCGGGUUCGUGACCCGUACGGCACG, the yeast fitness is 0.654.
GUUCCGUUGGCGUAAUGGUAACGCGUCUCCCUCCUAAGGAGAAGACUGCGGGUUCGUGUCCCAUACGGAACG: the yeast fitness turned out to be 0.681.
As for GUUCCGUUGGCGUAAUGGUAACGCGUCUCCCUCCUAAGGAGAAGACUGCGGGUUCGAGACGCGUACGGAACG, the figure is 0.62; as for GUUCCGUUGGCGUAAUGGUAACGCGUCUCCCUCCUAAGGAGAAGACUGCGGGUUCGAGACUCGUACGGAACG, 0.711.
As to GUUCCGUUGGCGUAAUGGUAACGCGUCUCCCUCCUAAGGAGAAGACUGCGGGUUCGAGACCCGUCCGGAACG, the yeast fitness was found to be 0.892.
For GUUCCGUUGGCGUAAUGGUAACGCGUCUCCCUCCUAAGGAGAAGACUGCGGGUUCGACUCCCGAACGGAACG the value was 0.81.
As for GUUCCGUUGGCGUAAUGGUAACGCGUCUCCCUCCUAAGGAGAAGACUGCGGGUUCGAGCCCAGUACGGAACG, the yeast fitness worked out at 0.75.
Consider GUUCCGUUGGCGUAAUGGUAACGCGUCUCCCUCCUAAGGAGAAGACUGCGGGUUCGAAUCCCGUACCGCACG, for which the yeast fitness is 0.542.
In the case of GUUCCGUUGGCGUAAUGGUAACGCGUCUCCCUCCUAAGGAGAAGACUGCGGGUUCGACUCCCGAACGGGACG, the yeast fitness is 0.61.
As for GUUCCGUUGGCGUAAUGGUAACGCGUCUCCCUCCUAAGGAGAAGACUGCGGGUUCGACUCCCGAACGGCACG, the figure is 0.514; as for GUUCCGUUGGCGUAAUGGUAACGCGUCUCCCUCCUAAGGAGAAGACUGCGGGUUCGUGUCCCGCACGGAACG, 0.783; as for GUUCCGUUGGCGUAAUGGUAACGCGUCUCCCUCCUAAGGAGAAGACUGCGGGUUCGACUGCCGUACGGAACG, 0.683.

The values above are taken from the RNAGym collection of RNA variant scans (doi:10.1126/science.aae0568).
